These results are taken from ChEMBL document CHEMBL3112515, “Discovery of novel 6,7-disubstituted-4-phenoxyquinoline derivatives bearing 5-(aminomethylene)pyrimidine-2,4,6-trione moiety as c-Met kinase inhibitors” (Bioorg Med Chem, 2014).

For orientation: IC50 means the concentration at which inhibition is half-maximal. The low end stands for greater potency, the high end for weaker potency.

In experiment [1] the target is Hepatocyte growth factor receptor (Homo sapiens, UniProt P08581). Nature of the experiment: Inhibition of c-Met (unknown origin) using poly (Glu, Tyr) 4:1 after 30 mins by HTRF assay. Background: In TR-FRET formats the signal depends on donor and acceptor labels being close together.
Experiment [2] can be described thus: Cytotoxicity against human MKN45 cells after 72 hrs by MTT assay. The following applies: MKN-45, 72 h. (Tetrazolium dyes change colour on reduction, which living cells bring about.)
The nature of experiment [3]: Cytotoxicity against human U87MG cells after 72 hrs by MTT assay. The experiment is classed as functional, cell-based, U-87MG ATCC. As to conditions: U-87 MG. The essentials: (§1)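 Cells were grown in MEM with 10% FBS and seeded at about 4×10^3 cells per well, then held 24 h at 37 °C in 5% CO2. Compounds were added and the cells cultured 72 h. MTT was added to 5 µg/mL final for 4 h at 37 °C, and the formazan was dissolved in DMSO. IC50 is the mean of three determinations.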

Experiment [4] concerns A549. Nature of the experiment: Cytotoxicity against human A549 cells after 72 hrs by MTT assay. The experiment is classed as functional, cell-based. As to conditions: A549, 72 h. The essentials: as §1
The nature of experiment [5]: Cytotoxicity against human H460 cells after 72 hrs by MTT assay. As to conditions: NCI-H460, 72 h.
The subject of experiment [6] is HT-29. Nature of the experiment: Cytotoxicity against human HT-29 cells after 72 hrs by MTT assay. As to conditions: HT-29, 72 h.
In experiment [7] the test system is A549. Briefly: Ratio of foretinib IC50 to compound IC50 for human A549 cells after 72 hrs by MTT assay. The experiment is classed as functional.
For another experiment, the system named is U-87 MG. Nature of the experiment: Ratio of foretinib IC50 to compound IC50 for human U87MG cells after 72 hrs by MTT assay. The experiment is classed as functional, U-87MG ATCC.
Experiment [8] concerns the target Epidermal growth factor receptor (Homo sapiens, UniProt P00533). Nature of the experiment: Inhibition of EGFR (unknown origin) using poly (Glu, Tyr) 4:1 after 30 mins by HTRF assay. Summed up:
(§2)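 HTRF assay using purified tyrosine kinase proteins in 50 mM HEPES pH 7.0 with DTT, MgCl2, MnCl2 and 0.1% NaN3. The substrate was poly(Glu,Tyr) 4:1 at 20 µg/mL, and ATP was added as a 10 mM solution. Compounds were diluted in 1% DMSO. Reactions ran 30 min at 25 °C and were stopped with Streptavidin-XL665 and Tk antibody cryptate.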

Experiment [9] concerns HT-29. Nature of the experiment: Ratio of foretinib IC50 to compound IC50 for human HT-29 cells after 72 hrs by MTT assay. The experiment is classed as functional.
The target of experiment [10] is Vascular endothelial growth factor receptor 2 (Homo sapiens, UniProt P35968). Nature of the experiment: Inhibition of VEGFR2 (unknown origin) using poly (Glu, Tyr) 4:1 after 30 mins by HTRF assay. The essentials: as §2
Experiment [11] has as its target Mast/stem cell growth factor receptor Kit (Homo sapiens, UniProt P10721). Briefly: Inhibition of c-Kit (unknown origin) using poly (Glu, Tyr) 4:1 after 30 mins by HTRF assay. Summed up: as §2
Experiment [12] addresses Platelet-derived growth factor receptor beta (Homo sapiens, UniProt P09619). Briefly: Inhibition of PDGFRbeta (unknown origin) using poly (Glu, Tyr) 4:1 after 30 mins by HTRF assay. The essentials:
as §2

The target of experiment [13] is T1, Receptor-type tyrosine-protein kinase FLT3 (Homo sapiens, UniProt P36888).
T1 sequence (P36888 whole entry): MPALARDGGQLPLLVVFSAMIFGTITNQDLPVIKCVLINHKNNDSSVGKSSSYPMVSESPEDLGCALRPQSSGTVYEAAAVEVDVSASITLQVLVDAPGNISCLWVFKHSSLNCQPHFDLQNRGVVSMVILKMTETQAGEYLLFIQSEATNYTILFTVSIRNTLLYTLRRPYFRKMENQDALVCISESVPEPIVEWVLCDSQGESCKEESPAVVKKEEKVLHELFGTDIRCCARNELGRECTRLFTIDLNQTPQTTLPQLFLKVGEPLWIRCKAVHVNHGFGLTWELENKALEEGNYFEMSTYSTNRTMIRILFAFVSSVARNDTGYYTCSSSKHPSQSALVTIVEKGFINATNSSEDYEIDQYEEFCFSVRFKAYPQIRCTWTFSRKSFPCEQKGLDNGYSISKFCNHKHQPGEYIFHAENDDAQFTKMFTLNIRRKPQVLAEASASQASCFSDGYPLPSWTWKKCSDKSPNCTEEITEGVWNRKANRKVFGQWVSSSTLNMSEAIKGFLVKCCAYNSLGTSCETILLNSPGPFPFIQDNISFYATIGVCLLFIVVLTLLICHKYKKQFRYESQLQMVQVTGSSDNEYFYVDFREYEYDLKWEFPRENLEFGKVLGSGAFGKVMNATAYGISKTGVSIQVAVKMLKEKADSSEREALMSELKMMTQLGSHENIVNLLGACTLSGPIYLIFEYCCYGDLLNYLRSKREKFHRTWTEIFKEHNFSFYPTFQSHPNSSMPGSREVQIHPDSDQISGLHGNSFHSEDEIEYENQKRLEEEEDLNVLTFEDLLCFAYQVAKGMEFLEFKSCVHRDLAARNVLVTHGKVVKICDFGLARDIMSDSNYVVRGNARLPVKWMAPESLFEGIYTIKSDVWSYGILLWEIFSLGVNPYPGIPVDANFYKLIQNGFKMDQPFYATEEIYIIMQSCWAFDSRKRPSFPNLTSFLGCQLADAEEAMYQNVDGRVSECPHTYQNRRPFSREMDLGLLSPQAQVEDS
Briefly: Inhibition of Flt-3 (unknown origin) using poly (Glu, Tyr) 4:1 after 30 mins by HTRF assay. Summed up:
as §2

Experiment [14] can be described thus: Ratio of foretinib IC50 to compound IC50 for human H460 cells after 72 hrs by MTT assay. The experiment is classed as functional.

In the case of `COc1cc2c(Oc3ccc(N/C=C4\C(=O)NC(=O)N(c5ccc(F)c(Cl)c5)C4=O)cc3F)ccnc2cc1OCCCN1CCCCC1`, the IC50 turned out to be 3.15 nM in experiment [1]; 40 nM in [2]; 1000 nM in experiment [3]; 180 nM in the experiment on A549 [4]; 80 nM in experiment [5]; 200 nM in the experiment with HT-29 [6].

`COc1cc2c(Oc3ccc(N/C=C4\C(=O)NC(=O)N(c5ccccc5)C4=O)cc3F)ccnc2cc1OCCCN1CCC(C)CC1`: the IC50 in [1] worked out at 3.84 nM; in [2], 46 nM; in [3], 1420 nM; in the experiment with A549 [4] it was 390 nM; in experiment [5] it was 170 nM; in the experiment on HT-29 [6], 280 nM.

As for `COc1cc2c(Oc3ccc(N/C=C4\C(=O)NC(=O)N(c5ccc(C)cc5)C4=O)cc3F)ccnc2cc1OCCCN1CCC(C)CC1`, the IC50 turned out to be 1.64 nM in experiment [1]; 56 nM in experiment [2]; 920 nM in [3]; 990 nM in the experiment with A549 [4]; 59 nM in [5]; 140 nM with HT-29 [6].

For the compound `COc1cc2c(Oc3ccc(N/C=C4\C(=O)NC(=O)N(c5ccc(F)cc5)C4=O)cc3F)ccnc2cc1OCCCN1CCC(C)CC1`, the concentration for half-maximal inhibition (IC50) in experiment [1] was found to be 3.09 nM; in [2] it was 120 nM; in experiment [3] it was 3200 nM; in the experiment on A549 [4], 350 nM; in experiment [5], 110 nM; in the experiment with HT-29 [6], 220 nM.

Consider `COc1cc2c(Oc3ccc(N/C=C4\C(=O)NC(=O)N(c5ccc(C)cc5)C4=O)cc3F)ccnc2cc1OCCCN1CCCC1`, for which the “Ratio IC50” value came to 1.8 in the experiment with A549 [7], 1.7 in the experiment with U-87 MG, 1.2 with HT-29 [9] and 3.7 in experiment [14]. Moreover, the IC50 in experiment [1] is 1.15 nM; in experiment [2], 57 nM; in experiment [3], 640 nM; in the experiment on A549 [4], 72 nM; in experiment [8], more than 100000 nM; in [5] it was 51 nM. The IC50 in [10] was determined as 384 nM; in the experiment with HT-29 [6] it was 130 nM; in [11] it was 652 nM; in experiment [12] it was 531 nM; in experiment [13], 496 nM.

With `COc1cc2c(Oc3ccc(N/C=C4\C(=O)NC(=O)N(c5ccc(C)cc5)C4=O)cc3F)ccnc2cc1OCCCN1CCCCC1`, the IC50 in experiment [1] worked out at 2.58 nM; in experiment [2], 190 nM; in [3] it was 1500 nM; in the experiment with A549 [4], 380 nM; in experiment [5] it was 100 nM; in the experiment with HT-29 [6] it was 120 nM.

Take `COc1cc2c(Oc3ccc(N/C=C4\C(=O)NC(=O)N(c5c(C)cccc5C)C4=O)cc3F)ccnc2cc1OCCCN1CCCCC1`: the 50% inhibitory concentration (IC50) is 3.72 nM in experiment [1]; 490 nM in experiment [2]; 1200 nM in [3]; 310 nM with A549 [4]; 160 nM in [5]; 200 nM with HT-29 [6].

On to `COc1cc2c(Oc3ccc(N/C=C4\C(=O)NC(=O)N(c5ccccc5)C4=O)cc3F)ccnc2cc1OCCCN1CCCCC1`, for which the IC50 in experiment [1] came to 4.31 nM; in [2], 280 nM; in experiment [3], 1300 nM; in the experiment with A549 [4], 510 nM; in experiment [5], 220 nM; with HT-29 [6], 160 nM.
